Laboratory results from ChEMBL document CHEMBL4321796, “Proteolysis Targeting Chimeras for the Selective Degradation of Mcl-1/Bcl-2 Derived from Nonselective Target Binding Ligands” (J Med Chem, 2019).
Active and inactive are the calls of the source. The rule behind the calls is not given here.

How the values were obtained:
[1] = molecular target: T1, Protein cereblon/Induced myeloid leukemia cell differentiation protein Mcl-1 (Homo sapiens, UniProt Q07820+Q96SW2); test: Induction of CRBN-mediated Mcl-1 degradation in human HeLa cells at 10 uM pretreated with Bcl-2 inhibitor Nap-1 followed by compound addition by Western blot analysis; format: cell-based
Target sequence in this assay (Q07820 whole entry, looked up): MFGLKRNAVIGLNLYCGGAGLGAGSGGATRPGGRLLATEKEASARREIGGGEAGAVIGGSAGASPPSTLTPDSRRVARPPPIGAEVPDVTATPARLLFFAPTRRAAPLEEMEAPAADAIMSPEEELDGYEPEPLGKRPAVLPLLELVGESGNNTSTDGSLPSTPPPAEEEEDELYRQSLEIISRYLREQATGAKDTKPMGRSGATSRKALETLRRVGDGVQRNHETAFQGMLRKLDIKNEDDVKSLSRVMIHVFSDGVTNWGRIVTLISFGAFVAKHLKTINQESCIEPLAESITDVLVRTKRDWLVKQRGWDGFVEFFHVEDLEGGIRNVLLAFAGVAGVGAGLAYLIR
Target sequence in this assay (Q96SW2 whole entry, looked up): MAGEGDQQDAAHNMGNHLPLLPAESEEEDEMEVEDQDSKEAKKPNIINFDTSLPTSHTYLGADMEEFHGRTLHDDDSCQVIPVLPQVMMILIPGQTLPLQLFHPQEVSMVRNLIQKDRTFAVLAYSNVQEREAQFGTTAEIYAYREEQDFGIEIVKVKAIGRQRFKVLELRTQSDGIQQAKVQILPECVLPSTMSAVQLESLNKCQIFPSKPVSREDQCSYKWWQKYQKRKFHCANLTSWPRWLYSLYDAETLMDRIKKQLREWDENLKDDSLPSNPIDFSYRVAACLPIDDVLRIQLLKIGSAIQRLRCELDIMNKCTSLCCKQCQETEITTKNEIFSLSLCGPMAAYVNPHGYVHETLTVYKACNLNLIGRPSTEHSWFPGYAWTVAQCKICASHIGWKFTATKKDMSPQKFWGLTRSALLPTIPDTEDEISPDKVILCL

[2] = molecular target: T1, Protein cereblon/Induced myeloid leukemia cell differentiation protein Mcl-1; test: Induction of CRBN-mediated Mcl-1 degradation in human HeLa cells assessed as relative abundance at 10 uM measured at 20 hrs by Western blot analysis (reference value: 1); format: cell-based
Procedure, shortened: (§1)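 HeLa cells in DMEM with 10% FBS, exposed to 10 µM compound over a 0–24 h time course. Mcl-1 and Bcl-2 detected by immunoblot (NP-40 lysis, BCA-equalized SDS-PAGE, PVDF, ECL) and quantified relative to DMSO control; mean ± s.d., n=3 independent samples.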
Target sequence in this assay (Q07820 whole entry, looked up): as the sequence (Q07820 whole entry, looked up) above
Target sequence in this assay (Q96SW2 whole entry, looked up): as the sequence (Q96SW2 whole entry, looked up) above

[3] = molecular target: T2, Protein cereblon/Apoptosis regulator Bcl-2 (Homo sapiens, UniProt P10415+Q96SW2); test: Induction of CRBN-mediated Bcl-2 degradation in human HeLa cells assessed as relative abundance at 3 uM after 12 hrs by Western blot analysis (reference value: 1); format: cell-based
[4] = molecular target: T1, Protein cereblon/Induced myeloid leukemia cell differentiation protein Mcl-1; test: Induction of CRBN-mediated Mcl-1 degradation in human HeLa cells assessed as Mcl-1 removal activity measured at 12 hrs by Western blot analysis; format: cell-based
Target sequence in this assay (Q07820 whole entry): as the sequence (Q07820 whole entry, looked up) above
Target sequence in this assay (Q96SW2 whole entry): as the sequence (Q96SW2 whole entry, looked up) above

[5] = molecular target: T2, Protein cereblon/Apoptosis regulator Bcl-2; test: Induction of CRBN-mediated Bcl-2 degradation in human HeLa cells assessed as relative abundance at 10 uM after 12 hrs by Western blot analysis (reference value: 1); format: cell-based
HeLa = test: Induction of CRBN-mediated tubulin degradation in human HeLa cells at 10 uM incubated for 12 hrs by Western blot analysis; format: cell-based
Procedure, shortened: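 HeLa cells (DMEM, 10% FBS, 37 °C, 5% CO2) treated 12 h with compound (10 µM, or 0–10 µM gradient; time course 0–24 h at 10 µM). Lysis in NP-40 buffer with protease inhibitors, equal protein loaded for SDS-PAGE and immunoblotting. Bands quantified relative to DMSO control. n=3 independent samples.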

[6] = molecular target: T1, Protein cereblon/Induced myeloid leukemia cell differentiation protein Mcl-1; test: Induction of CRBN-mediated Mcl-1 degradation in human HeLa cells after 12 hrs by Western blot analysis; format: cell-based
Target sequence in this assay (Q07820 whole entry, looked up): as the sequence (Q07820 whole entry, looked up) above
Target sequence in this assay (Q96SW2 whole entry, looked up): as the sequence (Q96SW2 whole entry, looked up) above

[7] = molecular target: T1, Protein cereblon/Induced myeloid leukemia cell differentiation protein Mcl-1; test: Induction of CRBN-mediated Mcl-1 degradation in human HeLa cells at 10 uM pretreated with proteasome inhibitor MG-132 followed by compound addition by Western blot analysis; format: cell-based
Target sequence in this assay (Q07820 whole entry, looked up): as the sequence (Q07820 whole entry, looked up) above
Target sequence in this assay (Q96SW2 whole entry, looked up): as the sequence (Q96SW2 whole entry, looked up) above

[8] = molecular target: Induced myeloid leukemia cell differentiation protein Mcl-1 (Homo sapiens, UniProt Q07820); test: Inhibition of biotinylated Bim peptide (81 to 106 residues) binding to His-tagged human Mcl-1 expressed in Escherichia coli BL21 (DE3) cells preincubated for 1 hr followed by biotinylated Bim peptide addition measured after 2 hrs by ELISA
Procedure, shortened: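 Inhibitor serially diluted (100–0.1 µM) from 10 mM DMSO stock, preincubated 1 h with 200 nM His-tagged protein in PBS (final DMSO 4%), then added 2 h to streptavidin plates holding biotin-Bim (plated at 0.09 mg/mL). Incubations at 4 °C. Detection with HRP anti-His, TMB 30 min, H2SO4 stop, A450. IC50 averaged from three independent experiments, with SD.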

[9] = molecular target: T1, Protein cereblon/Induced myeloid leukemia cell differentiation protein Mcl-1; test: Induction of CRBN-mediated Mcl-1 degradation in human HeLa cells at 10 uM measured at 12 hrs by Western blot analysis relative to control; format: cell-based; procedure, shortened: as §1
Target sequence in this assay (Q07820 whole entry, looked up): as the sequence (Q07820 whole entry, looked up) above
Target sequence in this assay (Q96SW2 whole entry, looked up): as the sequence (Q96SW2 whole entry, looked up) above

[10] = molecular target: T1, Protein cereblon/Induced myeloid leukemia cell differentiation protein Mcl-1; test: Induction of CRBN-mediated Mcl-1 degradation in human HeLa cells assessed as relative abundance at 10 uM measured at 2 hrs by Western blot analysis (reference value: 1); format: cell-based; procedure, shortened: as §1
Target sequence in this assay (Q07820 whole entry, looked up): as the sequence (Q07820 whole entry, looked up) above
Target sequence in this assay (Q96SW2 whole entry, looked up): as the sequence (Q96SW2 whole entry, looked up) above

[11] = molecular target: T1, Protein cereblon/Induced myeloid leukemia cell differentiation protein Mcl-1; test: Induction of CRBN-mediated Mcl-1 degradation in human HeLa cells assessed as Mcl-1 level at 10 uM after 12 hrs by Western blot analysis relative to control; format: cell-based
[12] = molecular target: T2, Protein cereblon/Apoptosis regulator Bcl-2; test: Induction of CRBN-mediated Bcl-2 degradation in human HeLa cells assessed as relative abundance at 10 uM measured at 20 hrs by Western blot analysis (reference value: 1); format: cell-based; procedure, shortened: as §1
[13] = molecular target: T2, Protein cereblon/Apoptosis regulator Bcl-2; test: Induction of CRBN-mediated Bcl-2 degradation in human HeLa cells assessed as relative abundance at 10 uM measured at 2 hrs by Western blot analysis (reference value: 1); format: cell-based; procedure, shortened: as §1
NCI-H23 = test: Cytotoxicity against human H23 cells incubated for 24 hrs by CCK8 assay; format: functional, cell-based
Procedure, shortened: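 H23 cells seeded at 4 × 10^4 per mL in RPMI with 10% FBS, L-glutamine and pen/strep. Treated 24 h at various concentrations or with DMSO vehicle (0.05%). Viability read by CCK8 and normalized against cell-free background and untreated cultures; mean ± s.e.m., n=3.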

[14] = molecular target: T1, Protein cereblon/Induced myeloid leukemia cell differentiation protein Mcl-1; test: Induction of CRBN-mediated Mcl-1 degradation in human HeLa cells assessed as relative abundance at 0.1 uM after 12 hrs by Western blot analysis (reference value: 1); format: cell-based
[15] = molecular target: T1, Protein cereblon/Induced myeloid leukemia cell differentiation protein Mcl-1; test: Induction of CRBN-mediated Mcl-1 degradation in human HeLa cells assessed as relative abundance at 0.3 uM after 12 hrs by Western blot analysis (reference value: 1); format: cell-based
[16] = molecular target: T1, Protein cereblon/Induced myeloid leukemia cell differentiation protein Mcl-1; test: Induction of CRBN-mediated Mcl-1 degradation in human HeLa cells assessed as relative abundance at 10 uM measured at 4 hrs by Western blot analysis (reference value: 1); format: cell-based; procedure, shortened: as §1
[17] = molecular target: T1, Protein cereblon/Induced myeloid leukemia cell differentiation protein Mcl-1; test: Induction of CRBN-mediated Mcl-1 degradation in human HeLa cells assessed as relative abundance at 10 uM measured at 24 hrs by Western blot analysis (reference value: 1); format: cell-based; procedure, shortened: as §1
[18] = molecular target: T2, Protein cereblon/Apoptosis regulator Bcl-2; test: Induction of CRBN-mediated Bcl-2 degradation in human HeLa cells assessed as relative abundance at 10 uM measured at 16 hrs by Western blot analysis (reference value: 1); format: cell-based; procedure, shortened: as §1
[19] = molecular target: T2, Protein cereblon/Apoptosis regulator Bcl-2; test: Induction of CRBN-mediated Bcl-2 degradation in human HeLa cells assessed as relative abundance at 10 uM measured at 4 hrs by Western blot analysis (reference value: 1); format: cell-based; procedure, shortened: as §1
[20] = molecular target: T2, Protein cereblon/Apoptosis regulator Bcl-2; test: Induction of CRBN-mediated Bcl-2 degradation in human HeLa cells assessed as relative abundance at 0.1 uM after 12 hrs by Western blot analysis (reference value: 1); format: cell-based
[21] = molecular target: T2, Protein cereblon/Apoptosis regulator Bcl-2; test: Induction of CRBN-mediated Bcl-2 degradation in human HeLa cells assessed as reduction in Bcl-2 level at 10 uM after 12 hrs by Western blot analysis; format: cell-based
[22] = molecular target: T2, Protein cereblon/Apoptosis regulator Bcl-2; test: Induction of CRBN-mediated Bcl-2 degradation in human HeLa cells assessed as relative abundance at 10 uM measured at 8 hrs by Western blot analysis (reference value: 1); format: cell-based; procedure, shortened: as §1
[23] = molecular target: T1, Protein cereblon/Induced myeloid leukemia cell differentiation protein Mcl-1; test: Induction of CRBN-mediated Mcl-1 degradation in human HeLa cells assessed as relative abundance at 1 uM after 12 hrs by Western blot analysis (reference value: 1); format: cell-based
[24] = molecular target: T1, Protein cereblon/Induced myeloid leukemia cell differentiation protein Mcl-1; test: Induction of CRBN-mediated Mcl-1 degradation in human HeLa cells assessed as relative abundance at 10 uM measured at 16 hrs by Western blot analysis (reference value: 1); format: cell-based; procedure, shortened: as §1
[25] = molecular target: T1, Protein cereblon/Induced myeloid leukemia cell differentiation protein Mcl-1; test: Induction of CRBN-mediated Mcl-1 degradation in human K562 cells incubated for 12 hrs by Western blot analysis; format: cell-based
Procedure, shortened: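 K562 cells kept in RPMI1640 with 10% FBS at 37 °C, 5% CO2. After compound treatment, cells lysed in NP-40 buffer with protease inhibitors. Equal protein run on SDS-PAGE, then immunoblotted; protein levels quantified from the blots.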

T2 sequence (P10415 whole entry, looked up): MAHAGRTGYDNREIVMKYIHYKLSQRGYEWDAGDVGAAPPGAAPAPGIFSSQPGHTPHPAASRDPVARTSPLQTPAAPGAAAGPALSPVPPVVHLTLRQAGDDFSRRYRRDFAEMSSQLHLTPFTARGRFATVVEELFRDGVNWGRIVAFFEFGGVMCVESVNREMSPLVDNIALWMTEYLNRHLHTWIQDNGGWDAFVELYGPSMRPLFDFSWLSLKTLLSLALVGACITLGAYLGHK
T2 sequence (Q96SW2 whole entry, looked up): as the sequence (Q96SW2 whole entry, looked up) above
Sequence of Induced myeloid leukemia cell differentiation protein Mcl-1 (Q07820 whole entry, the tested form may be a part): as the sequence (Q07820 whole entry, looked up) above

Question: For `O=C(CCCCC(=O)NCCN1C(=O)c2cccc3c(Sc4ccc(Br)cc4)ccc(c23)C1=O)NCCCCCCNc1cccc2c1C(=O)N(C1CCC(=O)NC1=O)C2=O` (configuration not stated), which Activity [1] is on record?
Answer: inactive

Question: And the fold change (FC) [2]?
Answer: 0.8

Question: What about the fold change (FC) [3] of the same molecule?
Answer: 1

Question: What about the DC50 [4] of the same molecule?
Answer: 700 nM

Question: And the fold change (FC) [5]?
Answer: 0.8 to 1

Question: And the Activity (HeLa)?
Answer: inactive

Question: What about the Activity [6] of the same molecule?
Answer: Dose-dependent effect

Question: What about the Activity [7] of the same molecule?
Answer: inactive

Question: What about the IC50 [8] of the same molecule?
Answer: 780 nM

Question: And the Activity [9]?
Answer: 80%

Question: And the fold change (FC) [10]?
Answer: 1.1

Question: And the Activity [11]?
Answer: < 10%

Question: What about the fold change (FC) [12] of the same molecule?
Answer: 1

Question: What about the fold change (FC) [13] of the same molecule?
Answer: 1.1

Question: And the Activity (NCI-H23)?
Answer: Active

Question: And the fold change (FC) [14]?
Answer: 1.1

Question: What about the fold change (FC) [15] of the same molecule?
Answer: 0.9

Question: And the fold change (FC) [16]?
Answer: 1.1

Question: And the fold change (FC) [17]?
Answer: 0.9

Question: And the fold change (FC) [18]?
Answer: 1

Question: And the fold change (FC) [19]?
Answer: 1.1

Question: And the fold change (FC) [20]?
Answer: 0.9

Question: And the Activity [21]?
Answer: inactive

Question: And the fold change (FC) [22]?
Answer: 1

Question: What about the fold change (FC) [23] of the same molecule?
Answer: 0.3

Question: What about the fold change (FC) [24] of the same molecule?
Answer: 0.4

Question: And the Activity [25]?
Answer: Active
